Assay outcomes: PubChem, several laboratories
UPR XBP1 act: activators of adaptive arm of unfolded protein response (XBP1). CHO-XBP1 luciferase reporter, IRE1-XBP1 UPR activation, luminescence; percent of tunicamycin response, DMSO as zero. activation, % at 20 µM. 330,000 compounds, 0.33% hits;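 active = versus positive control, 20 µM dose yields 30% or more activation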;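 note: 100% = tunicamycin at 10 µg/mL and 0% = DMSO only wells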
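Assay system: IRE1-XBP1 luciferase reporter CHO line. Input: 1000 cells/well. Buffer or medium: F12 with 10% serum. Doses: 20 µM, 1% DMSO. Times: overnight seeding at 37 °C, 6 h compound treatment at 37 °C. Technique: Steady-Glo luciferase glow luminescence, 10 min after reagent addition.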
TbMetRS inhib: blocks T. brucei methionyl-tRNA synthetase activity; 360,000 compounds, 0.4% hits; inhibition, % at 11.9 µM; purified T. brucei MetRS, ATP depletion, Kinase-Glo luminescence;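 active = inhibition above a per-plate cutoff of the control wells' mean inhibition plus 3 SD, cut at about 5.5% in these data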;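 note: 0% = DMSO wells median and 100% = median of wells with control inhibitor compound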
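Test system: purified T. brucei MetRS enzyme. Also added: ATP, methionine and E. coli bulk tRNA substrates. Compound: 11.9 µM single point. Schedule: 15 min enzyme-compound preincubation, 2 h reaction, 10 min detection, 25 °C. Signal: luciferase luminescence of residual ATP, Kinase-Glo. Evaluation: percent inhibition versus plate control medians. Controls: DMSO wells, low control.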
CHOP inh: blocks CHOP induction under ER stress | CHO-K1 CHOP-promoter luciferase, tunicamycin-induced, 15-18 h | inhibition, % at 10 µM | 220,000 compounds, 3.8% hits | AID 2732;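 active = compounds that reduced the stress-induced luciferase reporter signal by more than about 70% of percent inhibition, limit read from the data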;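 note: 0% = tunicamycin plus vehicle and 100% = wells without tunicamycin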
V-ATPase pHluor: yeast V-ATPase proton transport regulation by pHLuorin; response, % at 10 µM; S. cerevisiae, pHLuorin cytosolic pH fluorescence; 350,000 compounds, 0.37% hits; in the data active = response mostly above about 7.3%, no sharp cut-off; inactive = mostly below about 5.4%; note: actives read high
CHOP UPR activ: apoptotic UPR (CHOP) activation. CHO-CHOP luciferase reporter, luminescence; percent of tunicamycin response over DMSO baseline. activation, % at 10 µM. 330,000 compounds, 0.34% hits;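 active = at 10 µM dose, activation of 40% or more, normalized to positive control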;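 note: 100% = tunicamycin at 10 µg/mL and 0% = DMSO alone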
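assay system = CHO CHOP reporter cells | amount = 500 CHO-CHOP cells per well | buffer or medium = F12 with 10% FBS | incubation = 16-18 h cell attachment, then 6 h compound exposure, 37 °C | detection = luminescence read with Steady-Glo | read-out = percent activation relative to tunicamycin control | controls = tunicamycin high control, DMSO low control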
CHOP confirm: confirmation of CHOP induction inhibitors; shares compounds with CHOP inh; CHO-CHOP promoter luciferase reporter, tunicamycin-induced, luminescence; inhibition, % at 10 µM; 2,100 compounds, 45% hits;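 active = mean of three repeat readings of reporter signal inhibition above a set limit, cut at about 70% in these data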;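 note: 0% = tunicamycin plus vehicle and 100% = wells lacking tunicamycin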
Active calls of the source: *; nt = no result shown. Many of the other results were omitted from the sample, so hits are more common in it than they were.

SMILES	UPR XBP1 act	TbMetRS inhib	CHOP inh	V-ATPase pHluor	CHOP UPR activ	CHOP confirm
Cc1cc(OC(=O)c2ccc(S(=O)(=O)N(C)C)cc2)cc(=O)o1	-3	0	43	0	1	nt
O=S(=O)(NCc1ccc(F)cc1)c1ccc(Br)cc1Br	-2	0	nt	1	2	nt
COc1ccc(N(CC(=O)NC2CC3CCC2C3)S(=O)(=O)c2ccc(C)cc2)cc1Cl (stereo not drawn)	nt	0	nt	-1	nt	nt
COc1ccc(NS(=O)(=O)c2ccc3oc4ccccc4c3c2)cn1	-4	-2	97*	2	-3	-29
COc1cc2c(cc1OC)[C@@H](c1ccccc1)CN(C)CC2	nt	nt	39	nt	nt	nt
Nc1cc(N)nc(SCC(=O)NCCC2=CCCCC2)n1	0	0	nt	-2	0	nt
COc1cccc(C(C#N)NCCCNC(C#N)c2cccc(OC)c2OC)c1OC (stereo not drawn)	nt	0	nt	-3	nt	nt
COCCN(C(=O)c1ccc(C)o1)c1c(N)n(CC(C)C)c(=O)[nH]c1=O	-2	0	nt	-1	-1	nt
O=C(Cn1nnc(-c2ccccc2)n1)OCc1csc(-c2ccccc2)n1	-1	0	44	-1	2	nt
COc1cc(/C=N/N=C(/C(=O)c2ccccc2)c2ccccc2)cc(OC)c1O	-2	0	99*	12	3	1
O=[N+]([O-])c1cc(S(=O)(=O)C(F)(F)F)ccc1Sc1nc2ccccc2s1	-14	0	107*	0	20	-28
Clc1ccc2ncc(-c3nnnn3-c3ccccc3)c(-c3ccccc3)c2c1	2	-1	107*	3	-1	8
CC(=O)c1ccc(NC(=O)CNc2cc(S(=O)(=O)N3CCOCC3)ccc2N2CCCC2)cc1	-1	0	nt	3	0	nt
Cc1ccccc1C(=O)NNC(=S)NC(=O)c1ccc(Cl)cc1Cl	-1	0	96*	1	-1	12
CN(Cc1ccccc1)Cc1nc2scc(-c3ccccc3)c2c(=O)[nH]1	-2	0	9	-1	0	nt
COc1ccc2cc3c(N)nn(C(=O)c4cccc(F)c4)c3nc2c1	3	-1	37	-2	0	nt
Cn1c(=O)n(CCOc2ccc(Cl)cc2Cl)c2ccccc21	0	-1	98*	0	1	71*
COc1ccc(CC(=O)NNC2=Nc3cccc4cccc2c34)cc1	-3	0	100*	2	-1	-60
C[C@@H]1CC=C[C@H]2[C@H]1C(=O)N(Cc1ccccc1)[C@H]2c1ccc2ccccc2c1Br	3	0	98*	2	22	59
CCOC(=O)c1c(C(C)(C)C)oc2ccc(O)cc12	1	-1	104*	2	0	106*
COc1ccccc1N1CCN(C(=O)c2cc3n(n2)C(C(F)(F)F)CC(c2ccco2)N3)CC1 (stereo not drawn)	-5	0	38	-4	-2	nt
O=C(NCc1ccco1)/C(=C/c1cccc(C(F)(F)F)c1)c1nc2ccccc2[nH]1	-1	1	96*	2	3	34
Cc1ccc(NC(=O)c2c(O)c3ccccc3n(C)c2=O)nc1	23	-2	97*	-3	2	-10
CNC(=O)c1nnsc1S(=O)(=O)c1ccc(Cl)cc1	-11	0	107*	-1	-10	114*
CC1C/C(=C/c2ccncc2)C(=O)/C(=C/c2ccncc2)C1 (stereo not drawn)	2	0	99*	3	36	-59
SMILES	UPR XBP1 act	TbMetRS inhib	CHOP inh	V-ATPase pHluor	CHOP UPR activ	CHOP confirm
CN(CC(=O)Nc1ccc(Cl)cc1)C(=O)CN1C(=O)C2CCCCC2C1=O (stereo not drawn)	nt	0	nt	0	nt	nt
CC(C)(C)c1ccc(C(=O)NNC(=O)c2cccc(Br)c2)cc1	11	0	102*	1	1	94*
Cc1ccc(NC(=O)Cn2c(O)c(N=NC(=O)c3cc4ccccc4cc3O)c3ccccc32)cc1	nt	-2	97*	0	nt	-21
COc1ccc(N2C(=O)c3ccccc3C2=O)cc1	-1	-1	0	1	2	nt
c1ccc(CCCNc2ncnc3nc[nH]c23)cc1	3	0	17	-11	1	nt
O=C1N=C2N(CCN3CCCCC3)c3ccccc3N2/C1=C\c1ccc([N+](=O)[O-])o1	nt	nt	107*	nt	nt	-27
COc1ccccc1C(CNC(=O)CN1C(=O)NC(C)(c2ccc3ccccc3c2)C1=O)N1CCCC1 (stereo not drawn)	nt	0	nt	-2	nt	nt
COc1ccc(/C=c2\sc3nc(-c4ccccc4OC)nn3c2=O)c(OC)c1	5	-1	102*	-2	0	21
C[C@H](CCC(=O)NCC(=O)O)[C@H]1CC[C@H]2C3[C@H](O)C[C@@H]4C[C@H](O)CC[C@]4(C)[C@H]3C[C@H](O)[C@]12C (stereo partly drawn)	-5	-1	nt	-2	1	nt
COc1ccc2cc3c(N)nn(C(=O)c4ccc(F)cc4)c3nc2c1	-1	-1	67	-1	0	nt
COc1ccc(NC(=O)c2cc3n(n2)C(C(F)(F)F)CC(c2ccco2)N3)cc1 (stereo not drawn)	-2	-1	48	-2	1	nt
O=[N+]([O-])c1ccc(/C=N/Nc2ccnc3cc(Cl)ccc23)o1	1	0	nt	4	5	nt
C=CCC(Nc1ccccc1)C12C=CC(O1)C(C(=O)OC)=C2C(=O)OC (stereo not drawn)	-12	-1	112*	6	35	42
N#CC1=C(N)Oc2n[nH]c(-c3cccs3)c2C1C1CCCCC1 (stereo not drawn)	0	-2	104*	-1	1	37
CCN(CC)C(=O)c1nc(-c2cccc3ccccc23)no1	nt	0	nt	1	nt	nt
Cc1ccccc1C(=O)NC=C1C(=O)OC(C)(C)OC1=O	0	0	32	0	-1	nt
O=c1c2c(-c3ccccc3)csc2nc2c3ccccc3c(NCCN3CCOCC3)nn12	nt	0	106*	3	nt	-24
CCc1ccc2[nH]c(=O)c(C(c3nnnn3Cc3ccco3)N3CCC(C)CC3)cc2c1 (stereo not drawn)	-2	-1	99*	0	-3	77*
Cc1cc(/C=N/n2cnnc2)c(C)n1-c1ccc(OCc2ccc(F)cc2)cc1	4	0	nt	0	10	111*
Cc1ccc(CNC(=O)c2ccc3c(=O)c(O)c(-c4ccc(C)cc4)[nH]c3c2)cc1	10	0	103*	-1	3	60
C/C(=N\OCc1cccc(C(=O)O)c1)c1ccc(Cl)cc1	-9	-1	96*	2	-8	111*
CN1CC(c2ccccc2)C2(SC(=S)N(Cc3ccco3)C2=O)C12C(=O)Nc1ccccc12 (stereo not drawn)	11	0	101*	-2	2	84*
O=CNc1c(Cl)cc2c(c1Cl)Cc1cc([N+](=O)[O-])ccc1-2	nt	0	nt	-1	nt	nt
COc1ccc(OC)c(C(C)NC(=O)Nc2cccc(C(C)=O)c2)c1 (stereo not drawn)	-2	0	12	0	-2	nt
Cc1ccc(C(=O)CCC(=O)Nc2cccc(C(F)(F)F)c2)cc1	-2	0	102*	0	-3	41
